Screens deposited in PubChem by several laboratories.
This is a sample that favours compounds with a hit; in the whole collection about 1.7% have one here.
IDE inh – inhibitors of human insulin-degrading enzyme in cells | AID 434962 | HEK cells, FAbetaB cleavage, fluorescence polarization | P14735 | 320,000 compounds, 0.41% hits | inhibition, % at 5.59 µM;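 active = percent inhibition above the average of all tested compounds plus 3 SD, set per screening campaign, cut at about 16% in these data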;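 note: IDE supplied by intact live HEK cells; FP after avidin binding of uncleaved biotin substrate so inhibition keeps polarization high; 0% = DMSO wells and 100% = 60 µM reference IDE inhibitor Ii1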
CSN inh – inhibitors of human CSN-mediated cullin deneddylation. AID 651999. Q92905. Purified CSN, SCF-Nedd8-OG deneddylation, fluorescence polarization. inhibition, % at 12.5 µM. 360,000 compounds, 0.38% hits;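 active = pattern-corrected inhibition above about 35%, with an unprinted fluorescence ratio check between 0.5 and 1.5, limit read from the data, passing the limit was not always enough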;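 note: 0% = enzyme with substrate and 100% = substrate without enzyme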
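Test system: purified human Csn5 enzyme expressed in HEK293T cells. Amount: 0.24 nM enzyme. Reagent: SCFSkp2-Nedd8OG substrate at 10 nM final. Schedule: 90 min incubation of compound, enzyme and substrate at room temperature. Detection: fluorescence polarization. Read-out: % inhibition of substrate cleavage by Csn5.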
HNF4A DNA FP – change in binding of human HNF4 alpha to DNA; HNF4a-FITC DNA binding, fluorescence polarization, 1 h; activity change, % at 10 µM; 360,000 compounds, 0.3% hits; AID 1224865; in the data active = activity change above about 30%, passing the limit was not always enough
Target sequence (P41235 whole entry, looked up): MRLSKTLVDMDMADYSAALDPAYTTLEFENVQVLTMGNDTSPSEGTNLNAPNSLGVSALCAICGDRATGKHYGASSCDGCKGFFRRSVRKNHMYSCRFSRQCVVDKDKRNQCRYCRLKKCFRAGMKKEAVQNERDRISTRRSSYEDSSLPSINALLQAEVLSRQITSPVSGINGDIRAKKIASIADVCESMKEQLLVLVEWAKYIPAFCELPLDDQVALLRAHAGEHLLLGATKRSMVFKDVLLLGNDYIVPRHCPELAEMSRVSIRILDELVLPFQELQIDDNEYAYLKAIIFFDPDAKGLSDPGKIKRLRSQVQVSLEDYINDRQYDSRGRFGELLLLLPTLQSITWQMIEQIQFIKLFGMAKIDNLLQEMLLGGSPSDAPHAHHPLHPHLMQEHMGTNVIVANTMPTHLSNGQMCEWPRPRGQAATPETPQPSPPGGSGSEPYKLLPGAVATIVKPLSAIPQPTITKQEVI
IDE act – activators of human insulin-degrading enzyme in cells; P14735; HEK cells, FAbeta-B cleavage, fluorescence polarization; 0% vehicle, 100% cell-free pure enzyme wells; activation, % at 5.96 µM; 340,000 compounds, 0.073% hits;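 active = activation above the mean of all tested compounds plus 3 SD, set per screening campaign, cut at about 17% in these data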
Rpn11 inh – inhibitors of human proteasome Rpn11. 360,000 compounds, 0.59% hits. human 26S proteasome, Ub4-pepOG fluorescence polarization; 20S core pre-blocked with epoxomicin. O00487. AID 588493. inhibition, % at 20 µM;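 active = inhibition at 20 µM, scaled to each plate's controls, above about 33%, limit read from the data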
TPT1 inh – C. albicans TPT1 enzyme inhibition | inhibition, % at 5 µM | AID 1962 | 300,000 compounds, 0.81% hits | recombinant caTPT1, FP RNA substrate dephosphorylation;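 active = inhibition above the mean of all tested compounds plus 3 SD, set per screening campaign, cut at about 24% in these data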;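 note: plate controls were DMSO alone for no effect and ferristatin control at 100 nM for full effect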
Rpn11 inh conf – Rpn11 inhibition confirmation, single concentration. shares compounds with Rpn11 inh. purified human 26S proteasome, Ub4-pepOG fluorescence polarization; proteasome pretreated with epoxomicin. inhibition, % at 20 µM. 1,900 compounds, 29% hits
MMP-2 counter – counter-screen for RPN11 inhibitors: inhibition of human MMP-2. recombinant MMP-2, FRET peptide cleavage fluorescence. shares compounds with Rpn11 inh. 1,900 compounds, 4% hits. inhibition, % at 20 µM;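 note: human MMP-2 activated beforehand with APMA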
Thrombin FP – blocks bovine thrombin, flagging nonselective RPN11 hits; shares compounds with Rpn11 inh; bovine thrombin cleavage of Ub4-pepOG, fluorescence polarization; inhibition, % at 20 µM; 1,900 compounds, 13% hits; AID 602333;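 active = mean inhibition at least 40% at 20 µM, or signal 3 deviations below plate average, so some actives read negative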;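 note: plate controls were thrombin with DMSO for no effect and buffer wells lacking thrombin for full effect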
* hit, by the source's call; . = no result given; + = active, no number. Cut-off read from the data, not from the text of the source, unless noted: active = inhibition above about 40%; inactive = the rest.

SMILES	IDE inh	CSN inh	HNF4A DNA FP	IDE act	Rpn11 inh	TPT1 inh	Rpn11 inh conf	MMP-2 counter	Thrombin FP
CCNC(=S)NNC(=O)c1ccncc1	-5	0	-2	6	3	0	.	.	.
Cc1cc(/C=C(/C#N)c2nc3ccccc3[nH]2)c(C)n1-c1ccccc1C(=O)O	11	30	5	-6	55*	24	75*	-3	51*
Cc1ccc(/C=c2\sc3nc(-c4ccccc4Br)nn3c2=O)o1	4	50*	-12	-13	43*	11	31	6	13
c1ccc(Cn2c(SCc3nc4ccccc4s3)nnc2-c2ccco2)cc1	2	45*	-20	0	74*	17	7	29	3
Cc1ccc(C)c(OCCn2cc(/C=C(/C#N)C(=O)NCC3CCCO3)c3ccccc32)c1 (stereo not given)	-12	-3	1	2	100*	10	72*	-1	28
S=c1[nH]nc(-c2cc(-c3ccccc3)n[nH]2)n1/N=C/c1c(Cl)cccc1Cl	1	46*	-6	1	47*	-1	87*	45*	52*
Cc1cccc(NC(=O)CCc2nc3sc4c(c3c(=O)[nH]2)CCCC4)c1	-2	-2	2	-13	3	-6	.	.	.
C=CCOc1ccc(C(c2c(C(=O)O)[nH]c3ccccc23)c2c(C(=O)O)[nH]c3ccccc23)cc1	7	22	-19	1	27	-1	.	.	.
CC(C)Cn1cnc2c1c(=O)[nH]c(=O)n2Cc1ccccc1	2	1	-2	2	-4	-3	.	.	.
Nc1cccn2c(-c3ccc(Cl)c(Cl)c3)cnc12	6	22	31	-2	54*	18	32	-15	4
CC(C)Nc1nc(Oc2ccc(=O)n(-c3ccccc3)n2)nc(N(C)C)n1	-6	-1	-35	11	44*	-2	5	-7	2
N#Cc1cc2c(nc1SCC(=O)Nc1sc3c(c1C#N)CCC3)CCC2	5	4	0	-8	10	3	.	.	.
Cc1ccc2nc(SCC(=O)c3c(N)n(C)c(=O)n(C)c3=O)[nH]c2c1	7	6	-5	-11	44*	-1	5	-39	-2
Cc1ccc(OCC(=O)NNC(=O)CSc2ncnc3sc(C)c(C)c23)cc1	0	38*	3	0	116*	-2	57*	68*	-10
COC1=C/C(=C/c2c(N)n3nc(CC(=O)N4CCCCC4)sc3nc2=O)C=CC1=O	12	12	7	-46	51*	8	39	4	52*
C#CCOCCOCCOCCNc1nc(N2CCN(C(=O)CCCCCCCCCCNC(=O)Cn3cc(CCCCCN)nn3)CC2)nc(N2CCN(C(=O)CCCCCCCCCCNC(=O)[C@@H](CCSC)n3cc(CCO)nn3)CC2)n1	4	13	16	31*	42*	1	26	4	3
Cc1ccc(NC(=O)CCc2nc3sc4c(c3c(=O)[nH]2)CCCC4)nc1	2	16	18	2	49*	17	78*	-3	35
CC(=O)N(c1ccccc1C)C1CCCC1	-1	2	-1	-2	2	0	.	.	.
O=C1N(Cc2cccc(Cl)c2)C[C@@H]2C[C@@H](c3cccc4cccnc34)N3CCC[C@@]123	2	16	3	2	65*	8	4	-30	6
CCOC(=O)C1=C(C)Nc2sc(C(=O)c3ccc(C)cc3)c(N)c2C1c1ccc(C(=O)OC)cc1 (stereo not given)	1	0	12	4	41*	11	-6	41*	-18
CSc1ccc(S(=O)(=O)N2CCC(C(=O)Nc3ccccc3C(F)(F)F)CC2)cc1	-2	0	-47	2	35*	0	4	-13	1
CCOCCCNC(=O)N[C@@H](Cc1ccccc1)C(=O)OC	1	-2	2	3	58*	-5	-5	-4	-10
Cc1ccc(OCC(COCc2ccccc2)NC(C)C)cc1 (stereo not given)	-3	-2	5	1	2	0	.	.	.
Cn1nc([N+](=O)[O-])nc1Sc1cccc2cccnc12	0	0	-5	-5	46*	-2	8	-33	-11
CCNC(=S)/N=C(\N)Nc1nc(C)c2cc(C)ccc2n1	-7	15	23	-6	44*	7	20	-12	20
SMILES	IDE inh	CSN inh	HNF4A DNA FP	IDE act	Rpn11 inh	TPT1 inh	Rpn11 inh conf	MMP-2 counter	Thrombin FP
CC1(C)NC(=O)N(CC(O)COc2cc3ccccc3cc2C(=O)N2CCCCC2)C1=O (stereo not given)	-1	1	0	4	67*	-2	-29	-18	-13
O=c1cc(CN2CCCCCCC2)c2ccccc2o1	.	8	23	.	46*	.	17	12	-5
COc1ccccc1-c1cnc(C(O)c2cc(Cl)cc(Cl)c2)[nH]1 (stereo not given)	.	8	-2	.	6	.	.	.	.
C=Cn1cc[n+](CC(=O)c2ccc(-c3ccccc3)cc2)c1	1	1	5	-9	0	0	.	.	.
COc1ccc(/C=C(\C#N)C(=O)N2CCOCC2)cc1Br	1	-2	1	1	-4	-3	.	.	.
CCCN(C)C1CN(Cc2cn(Cc3cccc(Cl)c3)nn2)S(=O)(=O)C1 (stereo not given)	.	-3	-1	.	.	.	.	.	.
COc1ccc(-n2c(N)c(C(=O)Nc3c(C)n(C)n(-c4ccccc4)c3=O)c3nc4ccccc4nc32)cc1	6	33	0	1	88*	-6	7	-45	1
CCCCC(c1nc2ccccc2[nH]1)n1c(-c2ccccc2)nc2ccccc21 (stereo not given)	.	0	1	.	-6	.	.	.	.
COC(=O)c1ccccc1NC(=O)c1ccccc1OC	5	-5	1	-6	3	-5	.	.	.
O=C1CCC(=O)c2ccc3c4c(ccc1c24)CC3	.	-25	1	1	-17	.	.	.	.
O=C(Nc1ccc(C(F)(F)F)cc1[N+](=O)[O-])O[C@H]1[C@H](Cc2ccccc2)NS(=O)(=O)[C@H]2C[C@@H]3C=C[C@]12O3	-3	-5	1	-2	-2	.	.	.	.
O=C(CC1C[C@H](C(=O)N2CCOCC2)[C@@]2(CCC3CCCC3)c3[nH]c4ccccc4c3CCN2C1=O)NCCCn1ccnc1 (stereo not given in full)	-4	-2	0	4	-3	.	.	.	.
